# Source: PubChem BioAssay
# dFosB act-1: activators of mouse delta FosB homodimer; P13346; purified delta FosB, TAMRA-CDK5 oligo fluorescence polarization; percent of positive-control signal above neutral wells; activation, % at 25 µM; hit rate 0.99% among 340,000; AID 493131;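 active = mean activation above about 17%, with every replicate also reaching it, limit read from the data, passing the limit was not always enough; inconclusive = only one of the two conditions met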
# Target sequence (P13346 whole entry, looked up): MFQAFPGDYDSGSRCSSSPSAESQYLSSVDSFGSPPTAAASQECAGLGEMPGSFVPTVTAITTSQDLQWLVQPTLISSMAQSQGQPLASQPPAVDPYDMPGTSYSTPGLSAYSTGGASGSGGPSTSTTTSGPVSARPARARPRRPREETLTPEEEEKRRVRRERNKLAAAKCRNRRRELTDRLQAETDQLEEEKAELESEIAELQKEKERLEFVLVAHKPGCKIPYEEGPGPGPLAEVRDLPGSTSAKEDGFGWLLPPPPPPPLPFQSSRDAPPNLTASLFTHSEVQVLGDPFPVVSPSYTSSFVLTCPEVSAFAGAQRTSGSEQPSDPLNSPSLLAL
# GSIS activator: primary screen for activators of insulin secretion dependent on glucose, INS-1E cells, GLuc reporter luminescence. activation, % at 16.6 µM. INS-1E GLuc reporter insulin secretion, 2-3 h. hit rate 0.61% among 370,000;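 active = lowest replicate activation of at least 40%, so every replicate reaches that level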;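 also: 0% = median of neutral control wells and 100% = median of IBMX positive control wells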
# Cneo AK release: Cryptococcus neoformans lysis via adenylate kinase release; C. neoformans lysis, adenylate kinase release luminescence, 4 h; normalised: neutral wells 0, clomiphene wells 100; lysis activity, % at 15 µM; hit rate 0.2% among 360,000; AID 651654;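 active = mean lysis activity across replicates of at least 80%, whatever share of replicates individually reach that level; inactive = mean lysis activity below 80%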
#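 Material: C. neoformans cells; Schedule: 4 h static compound exposure, 37 °C, read 1 h post-reagent; Measured by: adenylate kinase release luminescence; Read-out: signal increase indicating cell lysis; Controls: Clomiphene as positive lysis control.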
# PAX8 reporter: inhibitors of PAX8 transcriptional activity in RMG-I cells; RMG-I TPO-luciferase reporter, SteadyGlo, 24 h; hit rate 1.2% among 360,000; inhibition, % at 12.6 µM;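 active = mean replicate inhibition at least 60% with every replicate also reaching 60%; inconclusive = only one of the two criteria is met; inactive = mean below 60% and not all replicates reaching 60%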;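 also: luciferase light reporting Pax8 driven TPO promoter activity; plate controls were median of neutral control wells for no effect and mitoxantrone controls for full effect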
# CDK5 inh: blocks human CDK5/p35 kinase activity. AID 488839. Q00535+Q15078. inhibition, % at 10 µM. hit rate 0.01% among 330,000. Recombinant CDK5/p35, ADP-Glo luminescence, 60 min;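 active = highest replicate inhibition of at least 50% and at least 75% of replicates reaching 50%; inconclusive = only one of the two criteria met; inactive = both criteria failed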;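 also: plate controls were DMSO neutral control for no effect and GW8510 at 10 µM for full effect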
# Env fusion inh: HIV envelope-mediated fusion inhibition; HeLa-JRFL Env/CEM21 cell fusion, luciferase; hit rate 1.1% among 360,000; inhibition, % at 12.3 µM;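 active = mean replicate inhibition score of at least 50 and every replicate individually at or above 50; inconclusive = only one of the two criteria met; inactive = mean below 50 and not all replicates reaching 50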;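 also: 0% = plate neutral controls and 100% = maraviroc near 300 nM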
# dFosB act-2: delta FosB (mouse) homodimer activation. shares compounds with dFosB act-1. purified delta FosB, TAMRA-CDK5 oligo fluorescence polarization; normalised: neutral wells 0, positive control 100. activation, % at 24.9 µM. 2,400 tested, under 10 active. AID 588690;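 active = highest replicate activation at or above 34% and every replicate reaching that threshold; inconclusive = meets only one of the two criteria; inactive = meets neither criterion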;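 also: higher polarization means more probe DNA bound by delta FosB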
# Active calls of the source: *; ? = inconclusive; / = no result given; [ ] = remark or other dose. Shown are actives, neighbours in structure and some others; about 2.9% of the full set was active somewhere.
SMILES,dFosB act-1,GSIS activator,Cneo AK release,PAX8 reporter,CDK5 inh,Env fusion inh,dFosB act-2
CN(CC(=O)Nc1ccc(Cl)cc1)C(=O)CCc1nc2sc3c(c2c(=O)[nH]1)CCCC3,28.5*,4.8,3.2,22.9,-0.9,-7.1,0.7
O=C(CSc1nccn(-c2ccc(F)c(F)c2)c1=O)NC1CCCC1,-15.6,1.4,/,5.7,-6.4,-0.9,/
N#C[C@H]1[C@@H](c2ccc(-c3cccnc3)cc2)[C@@H](CO)N1C(=O)C1CCOCC1,/,-0.7,-0.1,-5.1,/,2.4[16.7 µM],/
O=C(/C=C/c1ccc(Cl)cc1)NC(=S)Nc1ccc(NC(=O)c2ccco2)cc1,84.6*,49.7*,/,15.4,0.8,-0.3,0.3
COc1ccc(-c2cc(-c3cccs3)c(C#N)c(SCC(=O)NCc3ccco3)n2)cc1,47.2*,/,-4.4,/,0.4,/,-0.3
COc1ccc(C)cc1NC(=O)CNC(=O)Cn1ccc2ccccc2c1=O,47.1*,4.4,8.3,/,1.1,-0.8,-1.2
Cc1ccc2c(c1)/C(=N/OS(=O)(=O)c1ccccc1)CCS2,-2.7,/,1.6,/,-2.0,-50.6,/
O=C(C[C@@H]1CC[C@@H]2[C@H](COC[C@@H](O)CN2Cc2ccc(F)cc2)O1)NCc1ccccc1Cl,/,-24.4,-0.1,-33.4,/,/,/
CCCSc1nc2cc(OC)c(OC)cc2c(=N)n1CCCN1CCOCC1,5.8,30.7,/,-35.2,-0.8,8.6,/
CC(=O)N(C)C[C@@H]1Oc2cc(C#Cc3cccc(F)c3)ccc2S(=O)(=O)N([C@H](C)CO)C[C@@H]1C,/,-30.9,2.1,/,/,12.8[16.7 µM],/
COc1ccc(CCNCCC(c2ccccc2)c2ccccc2)cc1OC,/,-28.2,0.5,4.0,/,-18.7,/
COc1ccc(N(C(=O)c2snc(C(N)=O)c2N)C(C(=O)NC2CCCCC2)c2ccc(F)cc2)c(OC)c1 (stereo not given),40.4*,19.2,0.1,-11.0,-0.3,15.4,-0.2
COc1ccc(-n2c(SCC(=O)c3c(N)n(C)c(=O)n(C)c3=O)nc3ccccc32)cc1,-4.2,/,-1.0,/,-0.6,/,/
CCN(CC)CCNC(=S)Nc1ccc2nc(N3CCN(C)CC3)cc(C)c2c1,23.9*,33.2,-8.1,-28.3,2.1,4.5,-0.4
C[C@@H]1CN([C@H](C)CO)C(=O)c2cc(NC(=O)Nc3cccc4ccccc34)ccc2O[C@@H](C)CCCCO[C@@H]1CN(C)Cc1ccc(C(=O)O)cc1,/,-4.4,-2.8,0.3,/,-9.4[16.7 µM],/
Cc1ccc(/C=N\NC(=O)c2ccc(Cn3cc(Br)c([N+](=O)[O-])n3)o2)o1,26.6*,3.7,/,0.7,-0.9,2.9,-8.0
O=C(CSc1n[nH]c(-c2ccco2)n1)Nc1sc2c(c1C(=O)Nc1ccccc1)CCCC2,25.2*,-19.7,4.7,4.8,-0.5,15.1,0.6
CCOc1ccc(NC(=O)NCCCn2c(C)nc3cc(C)c(C)cc32)cc1,5.9,/,/,15.0,-3.0,7.2,/
NC(N)=NC(=O)c1nc(Cl)c(N)nc1N,4.0,11.8,-2.7,-22.1,3.9,-8.6,/
O=C(Cc1cccc2ccccc12)NNC(=O)Nc1cccc(Cl)c1,31.2*,/,6.0,23.0,0.7,0.8,0.7
Cc1cccc(-c2nnc3n2N=C(c2ccccc2)CS3)c1,-5.9,/,-0.6,/,-2.7,-90.2,/
CCCC#Cc1ccc2c(c1)O[C@H](CN(C)C(=O)c1ccccn1)[C@@H](C)CN([C@@H](C)CO)S2(=O)=O,/,-6.9,3.0,/,/,11.9[16.7 µM],/
CC(C)NC(=O)Nc1ccc2c(c1)C(=O)N([C@@H](C)CO)C[C@H](C)[C@H](CN(C)C)OCCCC[C@@H](C)O2,/,6.9,-0.6,-8.7,/,6.1[16.7 µM],/
CCOc1ccccc1-c1cc(C(=O)N/N=C/c2ccc3c(c2)OCO3)c2ccccc2n1,3.3,/,1.3,/,-4.1,-123.6,/
O=C(NNC(=O)c1cc2ccccc2cc1O)Nc1ccc(F)cc1F,30.0*,7.0,2.5,6.5,-0.3,9.4,-9.7
SMILES,dFosB act-1,GSIS activator,Cneo AK release,PAX8 reporter,CDK5 inh,Env fusion inh,dFosB act-2
O=C1c2ccccc2C(=O)c2c1cccc2-n1nnc2ccccc21,2.3,-1.4,2.9,-2.5,-2.0,14.0,/
COc1cccc(/C=N/NC(=O)CC2C(=O)NN=C2C)c1OC (stereo not given),0.1,/,1.8,15.3,0.1,-9.5,/
COc1ccc(CCN2C(=O)CC(Cc3ccc(Br)cc3)C2=O)cc1OC (stereo not given),-0.4,-19.9,/,28.7,0.4,/,/
CCCNC(=O)C[C@H]1CC[C@H]2[C@H](COc3ccc(NC(=O)c4ccc(Cl)cc4)cc3C(=O)N2C)O1,/,-13.7,-15.9,2.5,/,2.5[16.7 µM],/
O=C(Nc1ccc2oc(-c3ccncc3)nc2c1)c1ccc(F)cc1,35.5*,0.2,-0.6,9.7,-0.6,-0.8,2.8
O=C(COc1ccccc1Cl)Nc1cc(Cl)ccc1O,22.0*,-0.3,/,27.8,-2.8,-26.0,-1.4
CN(CC(=O)Nc1ccc(Cl)c(C(F)(F)F)c1)C(=O)CCc1nc2ccccc2c(=O)[nH]1,52.1*,-5.1,-1.9,12.4,-2.1,/,3.9
CNC[C@@H]1OCc2cnnn2CCCC(=O)N([C@H](C)CO)C[C@@H]1C,/,4.9,/,-1.7,/,/,/
O=C(CSc1ncnc2c1oc1ccccc12)Nc1nc2ccccc2s1,33.3*,-0.9,-1.0,0.2,-0.5,5.7,2.2
CN1C(=O)c2cc(NC(=O)c3ccc(F)cc3)ccc2OC[C@@H]2O[C@@H](CC(=O)NCC3CCCCC3)CC[C@@H]21,/,-22.4,-0.5,34.0,/,18.7[16.7 µM],/
O=C(Nc1ccc2nc3n(c(=O)c2c1)CCCCC3)c1ccccc1[N+](=O)[O-],-5.6,6.4,-1.9,-9.1,0.3,3.3,/
CN(C)CC(=O)N1CCCCN2[C@H](C1)[C@H](c1ccc(/C=C/c3ccccc3)cc1)[C@@H]2CO,/,-17.3,4.5,59.7,/,/,/
Clc1ccc(C2Nc3cccc4cccc(c34)N2)cc1,1.7,-3.8,0.8,29.1,1.4,4.2,/
Cc1cc2nc(C)n(CCCNC(=O)Nc3cccc4ccccc34)c2cc1C,53.2*,/,/,9.4,1.6,46.6,2.4
CC1CCN(S(=O)(=O)c2ccc(NC(=O)Cn3nnc(-c4ccccc4F)n3)cc2)CC1,77.7*,-22.6,0.0,/,4.1,9.5,4.3
O=c1[nH]c(/C=C/c2cccc3ccccc23)nc2ccccc12,25.5*,-4.4,/,8.4,0.1,0.2,-1.5
C[C@@H]1CCCCO[C@H](CN(C)Cc2ccc3c(c2)OCO3)[C@@H](C)CN([C@@H](C)CO)C(=O)c2cc(NC(=O)Nc3cccc4ccccc34)ccc2O1,/,-32.4,-0.7,39.5,/,-4.5[16.7 µM],/
C[C@H](CO)N1C[C@H](C)[C@@H](CN(C)C(=O)Nc2ccccc2)Oc2ccc(NC(=O)Nc3ccccc3)cc2CC1=O,/,-7.8,-0.8,7.5,/,-10.7[16.7 µM],/
O=C(COc1ccccc1Cl)Nc1ccc(NC(=O)c2ccco2)cc1,21.4*,-4.1,0.1,-14.1,1.7,-2.7,6.5
